ChEMBL document CHEMBL4311987, “Discovery of novel allosteric site and covalent inhibitors of FBPase with potent hypoglycemic effects” (Eur J Med Chem, 2019)
The source made the active and inactive calls. The rule behind the calls is not given here.

Columns and labels:
Hepatocyte [1] = assay: Inhibition of lipid accumulation in C57BLKS rat Primary hepatocytes assessed as reduction in insulin and glucose-induced TG level at 100 uM incubated for 24 hrs; assay type: functional, cell-based
In short: (§1)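 After overnight culture in DMEM, rat primary hepatocytes pretreated with compounds, then held in 25 mM glucose plus 500 nM insulin for 24 h to induce lipid accumulation. Triglyceride and total cholesterol measured with assay kits and normalized to BCA protein. Means ± SEM of four independent experiments.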

Hepatocyte [2] = assay: Inhibition of glucose production in cAMP and Dex pre-treated C57BLKS rat Primary hepatocytes incubated for 3 hrs by glucose assay kit method; assay type: functional, cell-based
In short: (§2)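 Rat primary hepatocytes cultured overnight in DMEM/10% FBS, then pretreated with compounds for 3 h in fresh medium. Switched to glucose-free DMEM with 2 mM sodium pyruvate, 20 mM sodium lactate and compound for 3 h. Medium glucose measured with a kit and normalized to BCA protein. Pathological arm adds 1 µM dexamethasone plus 200 µM cAMP for 3 h. Means ± SEM, n=4.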

[3] = Acute toxicity in C57BL/6 mouse assessed as mortality at 600 mg/kg, po observed for 14 days; assay type: organism-based; conditions: in vivo, 336 h
In short: (§3)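 Sixteen male C57BL/6 mice, 8 weeks old, were randomised into two groups. Each group got a single oral dose on day 1, either vehicle or 600 mg/kg. Animals were watched for 14 days for mortality, body-weight loss and allergic reactions, against controls.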

[4] = Acute toxicity in C57BL/6 mouse assessed as weight loss at 600 mg/kg, po observed for 14 days; assay type: organism-based; conditions: in vivo, 336 h; in short: as §3
Homo sapiens [5] = organism: Homo sapiens; assay: Selectivity index, ratio of IC50 for human FBPase N125A mutant expressed in Escherichia coli BL21 (DE3) to IC50 for human FBPase expressed in Escherichia coli BL21 (DE3)
In short: (§4)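 IC50 values for each FBPase point mutant and for wild-type human FBPase came from the same malachite-green assay. The index is mutant IC50 divided by wild-type IC50.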

[6] = Acute toxicity in C57BL/6 mouse assessed as allergic action at 600 mg/kg, po observed for 14 days; assay type: organism-based; conditions: in vivo, 336 h; in short: as §3
Hepatocyte [7] = assay: Inhibition of lipid accumulation in C57BLKS rat Primary hepatocytes assessed as reduction in insulin and glucose-induced TC level incubated for 24 hrs; assay type: functional, cell-based; in short: as §1
Hepatocyte [8] = assay: Inhibition of glucose production in C57BLKS rat Primary hepatocytes at 400 uM incubated for 3 hrs by glucose assay kit method relative to control; assay type: functional; in short: as §2
Hepatocyte [9] = assay: Inhibition of lipid accumulation in C57BLKS rat Primary hepatocytes assessed as reduction in insulin and glucose-induced TC level at 10 uM incubated for 24 hrs; assay type: functional, cell-based; in short: as §1
[10] = Cytotoxicity against C57BLKS rat Primary hepatocytes assessed as cell viability incubated for 6 hrs by SRB assay; assay type: cell-based, Hepatocyte; conditions: read-out: Activity
In short: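 Rat primary hepatocytes under physiological conditions exposed to compounds for 6 h. Viability read by sulforhodamine B staining. Means ± SEM of four independent experiments.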

Hepatocyte [11] = assay: Inhibition of glucose production in cAMP and Dex pre-treated C57BLKS rat Primary hepatocytes at 100 uM incubated for 3 hrs by glucose assay kit method; assay type: functional; in short: as §2
Hepatocyte [12] = assay: Cytotoxicity against C57BLKS rat Primary hepatocytes assessed as cell viability by measuring cellular protein level at 25 to 100 uM in presence of insulin and glucose by bicinchoninic acid method; assay type: cell-based
In short: (§5)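 Primary hepatocytes isolated from rat, cultured overnight in DMEM with 10% FBS, then exposed to compounds. Cellular protein per group measured by bicinchoninic acid (BCA) method as a viability control. The same protein values serve to normalize glucose, TG and TC contents. Pathological stimulation where applicable: 1 µM dexamethasone plus 200 µM cAMP, or 25 mM glucose plus 500 nM insulin for 24 h. Means ± SEM, four independent experiments.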

Hepatocyte [13] = assay: Inhibition of glucose production in C57BLKS rat Primary hepatocytes incubated for 3 hrs by glucose assay kit method; assay type: functional, cell-based; in short: as §2
Hepatocyte [14] = assay: Cytotoxicity against C57BLKS rat Primary hepatocytes assessed as cell viability by measuring cellular protein level at 10 to 100 uM in presence of cAMP and Dex by bicinchoninic acid method; assay type: cell-based; in short: as §5
Hepatocyte [15] = assay: Inhibition of lipid accumulation in C57BLKS rat Primary hepatocytes assessed as reduction in insulin and glucose-induced TG level at 10 uM incubated for 24 hrs; assay type: functional, cell-based; in short: as §1
[16] = biological target: Fructose-1,6-bisphosphatase 1 (Homo sapiens, UniProt P09467, D128A); assay: Inhibition of human FBPase D127A mutant expressed in Escherichia coli BL21 (DE3) using FBP as substrate incubated for 5 mins by malachite green dye based spectrophotometry
Fructose-1,6-bisphosphatase 1 (Homo sapiens, UniProt P09467, D128A), sequence (P09467 2-338 D128A limits assumed): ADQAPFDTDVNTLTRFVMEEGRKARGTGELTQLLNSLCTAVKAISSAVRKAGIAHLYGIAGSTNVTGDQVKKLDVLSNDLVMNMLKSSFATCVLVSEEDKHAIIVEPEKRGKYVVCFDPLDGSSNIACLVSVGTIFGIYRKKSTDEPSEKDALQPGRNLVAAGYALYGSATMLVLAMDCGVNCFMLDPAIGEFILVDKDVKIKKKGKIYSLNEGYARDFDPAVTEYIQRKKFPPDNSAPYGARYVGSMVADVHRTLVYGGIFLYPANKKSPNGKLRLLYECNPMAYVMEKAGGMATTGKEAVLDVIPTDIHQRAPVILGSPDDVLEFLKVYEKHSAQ
In short: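 Recombinant human FBPase (wild type or point mutants) was expressed in E. coli BL21 (DE3), purified and stored in 50% glycerol at -20 °C. Reactions ran 5 min at 37 °C, and released phosphate was read by malachite green.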

[17] = biological target: T1, Fructose-1,6-bisphosphatase 1 (Homo sapiens) (UniProt P09467); assay: Competitive inhibition of human FBPase expressed in Escherichia coli BL21 (DE3) using FBP as substrate incubated for 5 mins in presence of Mg2+ by malachite green dye based spectrophotometry
T1 sequence (whole entry): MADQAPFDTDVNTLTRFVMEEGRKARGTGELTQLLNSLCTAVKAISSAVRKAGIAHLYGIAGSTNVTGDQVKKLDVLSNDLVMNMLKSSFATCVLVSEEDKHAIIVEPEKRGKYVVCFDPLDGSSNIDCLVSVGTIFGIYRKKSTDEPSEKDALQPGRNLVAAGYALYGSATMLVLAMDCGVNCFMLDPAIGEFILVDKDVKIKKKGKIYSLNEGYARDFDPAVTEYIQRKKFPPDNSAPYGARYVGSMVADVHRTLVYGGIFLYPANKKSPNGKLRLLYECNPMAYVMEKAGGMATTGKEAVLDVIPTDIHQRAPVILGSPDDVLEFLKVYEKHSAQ
In short: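 Malachite-green phosphate readout of human FBPase (300 nM, E. coli-expressed) in 50 mM Tris-HCl pH 7.4 with 0.4 mM FBP, 5 min at 37 °C. Compound concentration was varied at fixed Mg2+ levels, with Mg2+ raised from 1 mM to 10 mM, to assess competition with Mg2+.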

[18] = biological target: T1, Fructose-1,6-bisphosphatase 1 (Homo sapiens); assay: Reversible inhibition of human FBPase expressed in Escherichia coli BL21 (DE3) at 20 times diluted IC50 using FBP as substrate preincubated for 30 to 180 mins followed by 20 fold compound dilution by malachite green dye based spectrophotometry
In short: (§6)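 Activity was started with 0.4 mM FBP and 0.8 mM Mg2+. Reactions were stopped with 1 M perchloric acid at 30, 60, 90, 120, 150 and 180 min, and phosphate was then detected by malachite green.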

Homo sapiens [19] = organism: Homo sapiens; assay: Selectivity index, ratio of IC50 for human FBPase D127A mutant expressed in Escherichia coli BL21 (DE3) to IC50 for human FBPase expressed in Escherichia coli BL21 (DE3); in short: as §4
[20] = biological target: T1, Fructose-1,6-bisphosphatase 1 (Homo sapiens); assay: Inhibition of human FBPase expressed in Escherichia coli BL21 (DE3) at 10 times of IC50 using FBP as substrate incubated for 30 to 180 mins mins by malachite green dye based spectrophotometry; in short: as §6
[21] = biological target: T1, Fructose-1,6-bisphosphatase 1 (Homo sapiens); assay: Binding affinity to human FBPase expressed in Escherichia coli BL21 (DE3) incubated for 2 hrs by LC-MS analysis
[22] = biological target: T2, Fructose-1,6-bisphosphatase 1 (Homo sapiens, UniProt P09467); assay: Binding affinity to human FBPase expressed in Escherichia coli BL21 (DE3) assessed as dissociation constant at 100 uM by UV-visible spectroscopy
T2 sequence (P09467 whole entry): T1 sequence (whole entry)

In the case of `CCOC(=O)C(C)(C)Oc1ccc(F)c(/C=C/[N+](=O)[O-])c1`, the inhibition (Hepatocyte [1]) is reported as “inactive”, the inhibition (Hepatocyte [2]) is reported as “Dose-dependent effect” and the Activity [3] is reported as “Non-Toxic”. The Activity [4] was “Non-Toxic”, the Ratio IC50 (Homo sapiens [5]) was 492 and the Activity [6] was “Non-Toxic”. The inhibition (Hepatocyte [7]) was “Dose-dependent effect”, the inhibition at 400 µM (Hepatocyte [8]) was 90% and the inhibition (Hepatocyte [9]) was “Active”. The viability at 6 h [10] was greater than 80%, the inhibition at 100 µM (Hepatocyte [11]) was 95% and the Activity (Hepatocyte [12]) was “Non-Toxic”. For the same compound, the inhibition (Hepatocyte [13]) was “Dose-dependent effect”, the Activity (Hepatocyte [14]) was “Non-Toxic” and the inhibition (Hepatocyte [15]) was “Active”.
For `O=[N+]([O-])/C=C/c1cccc(F)c1`, the IC50 [16] was 4 µM, the Ratio IC50 (Homo sapiens [5]) was greater than 625 and the inhibition [17] was “Active”. The inhibition [18] was “Active”, the Ratio IC50 (Homo sapiens [19]) was 13 and the inhibition [20] was 100%. The Activity [21] was “Active”.
With `N#Cc1ccc(/C=C/[N+](=O)[O-])cc1` the IC50 [16] was 2 µM, the Ratio IC50 (Homo sapiens [5]) was greater than 556 and the inhibition [17] was “Active”. The Kd [22] was 54 µM, the inhibition [18] was “Active” and the Ratio IC50 (Homo sapiens [19]) was 5.7. For the same compound, the inhibition [20] was 100% and the Activity [21] was “Active”.
